Test results taken from paper PMC8361970 (Pediatric Diabetes, 2021).

Columns and labels:
Assay type in all cases: in vivo, human
[1] = system: children and adolescents (6–17 years) with type 1 diabetes, insulin-induced hypoglycemia; conditions: for Mean PG increase from baseline after 30 min: 30 min after single SC dose, full analysis set; for IV glucose rescue required (participants): within 45 min of single SC dose
In short: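 After an overnight fast, IV insulin glulisine was infused until PG fell below 80 mg/dL. Five min later, if PG was 54–80 mg/dL, a single SC injection was given. Central-lab PG was taken pre-dose and at 4–45 min (60 min if ≥21 kg). Change from baseline was analysed by ANCOVA (treatment, age group, injection site; baseline PG covariate), with PG at rescue carried forward.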

[2] = system: children and adolescents (6–17 years) with type 1 diabetes; test: Phase 3 trial: anti-drug antibodies; conditions: the one positive participant
[3] = system: children and adolescents (6–17 years) with type 1 diabetes; test: Phase 3 trial: adverse events; conditions: for Duration of nausea AEs / Duration of vomiting AEs: majority of events; for Onset of nausea AEs after dosing: most AEs of nausea

Row | Anti-drug antibody titer [2] | Cross-reaction of anti-drug antibodies with glucagon [2] | Neutralizing activity of anti-drug antibodies [2] | Substance | Mean PG increase from baseline after 30 min [1] [mg/dL] | IV glucose rescue required (participants) [1] | Duration of nausea AEs [3] | Duration of vomiting AEs [3] | Onset of nausea AEs after dosing [3] [h]
1 | low titer | did not cross‐react with glucagon | No neutralizing activity was detected | dasiglucagon | 98.2 | none | less than 2 h | less than 5 min | 1.5 to 3
2 | – | – | – | glucagon [reference compound] | 8440 | none | less than 2 h | less than 5 min | 1.5 to 3
